The text below walks through data of ChEMBL document CHEMBL4715751, “Novel N-substituted indole Schiff bases as dual inhibitors of cyclooxygenase-2 and 5-lipoxygenase enzymes: Synthesis, biological activities in vitro and docking study” (Eur J Med Chem, 2016).

Structures are written as SMILES. Active and inactive are the calls of the source. No cut-off for these calls is given here.

The nature of series [1]: Inhibition of potato 5-LOX assessed as reduction in hydroperoxide level by EIA method. More on the design: species or system Solanum tuberosum. The procedure, abridged:
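Potato 5-LOX kit detecting hydroperoxides formed by lipoxygenation. Compounds dissolved in minimal DMSO and diluted in 0.1 M Tris HCl, pH 7.4, tested at 0.001, 1, 5, 10 μM. IC50 derived per the manufacturer's instructions, mean of two determinations.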

Series [2] concerns HUVEC. Description: Antiinflammatory activity in HUVEC assessed as reduction in TNF-alpha-induced E-selectin expression at 50 uM preincubated for 30 mins followed by TNF-alpha addition and measured after 4 hrs by ELISA. Format: functional. Particulars: Homo sapiens, time 4.5 hrs. The procedure, abridged:
(§1)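 HUVECs seeded at 1×10^4/well and grown to confluence; indole derivatives (50 μM) added 30 min before TNFα 10 ng/ml, then 4 h further incubation. Cells fixed and E-selectin (ELAM) measured by ELISA. Parallel Calcein AM read-out monitored non-specific toxicity. Curcumin 10 μM served as positive control.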
In general terms: In an ELISA, binding on a coated surface is turned into a signal by an enzyme label.

In a further series the test system is CCRF-CEM. Description: Cytotoxicity against human CEM cells assessed as reduction in cell viability after 72 hrs by calcein-AM staining based fluorescence analysis. The procedure, abridged:
(§2)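 Cells in DMEM with 10% FBS, 2 mmol/l L-glutamine, penicillin/streptomycin, 37 °C, 5% CO2. About 1.0×10^5 cells/ml plated, stabilized 24 h, then compounds added from DMSO stocks (final DMSO ≤0.6%), six 3-fold dilutions, top final concentration generally 50 µM. After 72 h, Calcein AM added for 1 h. Fluorescence expressed as % of DMSO controls; IC50 taken from dose-response curves. Means ±SD of three independent experiments in triplicate.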

A further series deals with MCF7. Description: Cytotoxicity against human MCF7 cells assessed as reduction in cell viability after 72 hrs by calcein-AM staining based fluorescence analysis. Particulars: MCF7, 72 h. The procedure, abridged:
as §2

A further series relates to HeLa. Description: Cytotoxicity against human HeLa cells assessed as reduction in cell viability after 72 hrs by calcein-AM staining based fluorescence analysis. The procedure, abridged:
as §2

A further series has as its system BJ. Description: Cytotoxicity against human BJ cells assessed as reduction in cell viability after 72 hrs by calcein-AM staining based fluorescence analysis. A digest of the protocol: as §2
Series [3] concerns the target T1, Prostaglandin G/H synthase 1 (Ovis aries, UniProt P05979).
T1 sequence (P05979 whole entry): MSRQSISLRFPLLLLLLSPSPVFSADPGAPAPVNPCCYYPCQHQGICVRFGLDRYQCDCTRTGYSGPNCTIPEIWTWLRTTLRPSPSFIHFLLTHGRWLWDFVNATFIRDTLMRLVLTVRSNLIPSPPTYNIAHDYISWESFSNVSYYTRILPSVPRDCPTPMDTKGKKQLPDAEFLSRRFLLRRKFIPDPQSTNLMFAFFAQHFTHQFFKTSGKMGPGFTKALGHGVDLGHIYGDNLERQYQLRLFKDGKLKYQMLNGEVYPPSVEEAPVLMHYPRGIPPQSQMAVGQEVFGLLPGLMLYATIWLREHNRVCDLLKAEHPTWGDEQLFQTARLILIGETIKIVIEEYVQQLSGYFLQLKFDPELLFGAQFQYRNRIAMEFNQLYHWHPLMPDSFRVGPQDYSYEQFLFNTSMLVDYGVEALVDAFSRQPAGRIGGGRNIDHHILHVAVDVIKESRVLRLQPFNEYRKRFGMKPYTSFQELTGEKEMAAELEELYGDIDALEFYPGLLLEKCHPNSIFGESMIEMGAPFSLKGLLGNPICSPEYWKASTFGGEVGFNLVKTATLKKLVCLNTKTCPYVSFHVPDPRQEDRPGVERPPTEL
Description: Inhibition of ovine COX-1 assessed as appearance of oxidized TMPD level by EIA method.

In series [4] the test system is HUVEC. Description: Antiinflammatory activity in HUVEC assessed as reduction in TNF-alpha-induced E-selectin expression at 30 to 50 uM preincubated for 30 mins followed by TNF-alpha addition and measured after 4 hrs by ELISA. Particulars: dose 30-50 µM, time 4.5 hrs; for Activity: Homo sapiens. The class given is functional. A digest of the protocol: as §1
In series [5] the test system is HUVEC. Description: Cytotoxicity against HUVEC assessed as reduction in cell viability measured after 24 hrs by calcein-AM staining based fluorescence analysis. Particulars: for Activity: human, huvec, time 24 hrs. On the set-up: species or system Homo sapiens.

In the case of `O=c1c(O)c(-c2ccc(O)c(O)c2)oc2cc(O)cc(O)c12` [QUERCETIN], the IC50 (usually the concentration that gives 50% inhibition) in series [1] came out at 5.96 µM.

Turning to `Cc1c(/N=C/c2c[nH]c3ccccc23)c(=O)n(-c2ccccc2)n1C`, the outcome with HUVEC [2] was Active. Besides, the IC50 with CCRF-CEM, in the series with MCF7, with HeLa and with BJ was over 50 µM each time.

Regarding `CCOC(=O)c1ccc(NC(=O)Cn2cc(/C=N/c3c(C)n(C)n(-c4ccccc4)c3=O)c3ccccc32)cc1`, the result with HUVEC [2] was Active. For the same molecule, the 50% inhibitory concentration (IC50) in the series with CCRF-CEM was 29.7 µM; in the series on MCF7, 38.1 µM; with HeLa, 24.8 µM; with BJ, 50 µM.

Take `C(=N\n1cnnc1)/c1c[nH]c2ccccc12`: the outcome with HUVEC [2] was Active. Moreover, the IC50 with CCRF-CEM is over 50 µM; with MCF7, over 50 µM; in the series with HeLa, 9.9 µM; with BJ it was over 50 µM.

Regarding `Cc1c(/N=C/c2cn(C(=O)c3ccc(Cl)cc3)c3ccccc23)c(=O)n(-c2ccccc2)n1C`, the values for the IC50 in series [3] and in series [1] were 9.25 µM and 9.11 µM, respectively. For the same molecule, the outcome in the series with HUVEC [4] was Active. The Activity entry with HUVEC [5] is given as “Non-Toxic”.

Take `C(=N\n1cnnc1)/c1cn(Cc2ccccc2)c2ccccc12`: the IC50 in series [3] is 9.21 µM; in [1], 7.41 µM; in the series with HUVEC [5] (Homo sapiens, HUVEC), 14.9 µM. For the same molecule, the result with HUVEC [4] was Active.

For `Cc1ccc(C(=O)n2cc(/C=N/n3cnnc3)c3ccccc32)cc1`, the IC50 in series [3] amounted to 7.89 µM; in series [1] it was 6.54 µM. The “inhibition (INH)” value in the series on HUVEC [4] is recorded as 33%. Further, the Activity result in the series on HUVEC [5] is listed as “Non-Toxic”.

For the molecule `O=C(Cn1cc(/C=N/n2cnnc2)c2ccccc21)Nc1ccc(O)cc1`, the result in the series on HUVEC [2] was Active. Further, the IC50 with CCRF-CEM, with MCF7, in the series on HeLa and with BJ was over 50 µM throughout.

On to `O=C(c1ccccc1)n1cc(/C=N/n2cnnc2)c2ccccc21`, for which the 50% inhibitory concentration (IC50) in series [3] worked out at 10.4 µM; in [1] it was 6.54 µM. For the same molecule, the outcome in the series with HUVEC [4] was Active. The Activity result with HUVEC [5] is on record as “Non-Toxic”.

With `Cc1ccc(NC(=O)Cn2cc(/C=N/c3c(C)n(C)n(-c4ccccc4)c3=O)c3ccccc32)cc1`, in the series with HUVEC [2], the outcome was Active. In addition, the IC50 in the series on CCRF-CEM was 42 µM; with MCF7, over 50 µM; with HeLa, over 50 µM; with BJ, 49 µM.

Consider `COc1ccc(NC(=O)Cn2cc(/C=N/n3cnnc3)c3ccccc32)cc1`, for which the inhibition (in general, the percentage by which the read-out fell short of the control) at 50 µM with HUVEC [2] was 15%. Moreover, the IC50 with CCRF-CEM, in the series with MCF7, in the series with HeLa and with BJ was over 50 µM in each case.

Regarding `COc1ccc(NC(=O)Cn2cc(/C=N/c3c(C)n(C)n(-c4ccccc4)c3=O)c3ccccc32)cc1`, the result in the series with HUVEC [2] was Active. Further, the IC50 was 50 µM with CCRF-CEM, over 50 µM in the series with MCF7, over 50 µM in the series on HeLa and 50 µM in the series on BJ.

Regarding `Cc1c(/N=C/c2cn(CC(=O)Nc3ccccc3)c3ccccc23)c(=O)n(-c2ccccc2)n1C`, the outcome in the series with HUVEC [2] was Active. The IC50 in the series on CCRF-CEM, in the series on MCF7, with HeLa and in the series on BJ was over 50 µM throughout.

Turning to `O=C(Cn1cc(/C=N/n2cnnc2)c2ccccc21)Nc1ccccc1`, the outcome with HUVEC [2] was Active. Also, the IC50 with CCRF-CEM, in the series on MCF7, with HeLa and with BJ was over 50 µM in each case.

Consider `Cc1ccc(C(=O)n2cc(/C=N/c3c(C)n(C)n(-c4ccccc4)c3=O)c3ccccc32)cc1`, for which the concentration for half-maximal inhibition (IC50) in series [3] was 10.8 µM; in series [1], 5.78 µM. In addition, in the series with HUVEC [4], the result was Active. Further, the Activity result in the series with HUVEC [5] is “Non-Toxic”.

In the case of `Cc1ccc(NC(=O)Cn2cc(/C=N/n3cnnc3)c3ccccc32)cc1`, the outcome in the series on HUVEC [2] was Active. Further, the IC50 with CCRF-CEM, in the series with MCF7, in the series with HeLa and in the series with BJ was over 50 µM in each case.

In the case of `CC(=O)c1ccc(NC(=O)Cn2cc(/C=N/n3cnnc3)c3ccccc32)cc1`, the result with HUVEC [2] was Active. Besides, the IC50 in the series with CCRF-CEM, in the series with MCF7, with HeLa and in the series on BJ was over 50 µM in each case.

For `Cc1c(/N=C/c2cn(C(=O)c3ccccc3)c3ccccc23)c(=O)n(-c2ccccc2)n1C`, the IC50 turned out to be 7.65 µM in series [3] and 7.54 µM in [1]. In addition, the result in the series on HUVEC [4] was Active. Moreover, the Activity entry in the series on HUVEC [5] is “Non-Toxic”.

For `CC(=O)c1ccc(NC(=O)Cn2cc(/C=N/c3c(C)n(C)n(-c4ccccc4)c3=O)c3ccccc32)cc1`, the result with HUVEC [2] was Active. Also, the IC50 was 42.9 µM in the series on CCRF-CEM, over 50 µM in the series with MCF7, over 50 µM in the series with HeLa and over 50 µM with BJ.

For `Cc1c(/N=C/c2cn(Cc3ccccc3)c3ccccc23)c(=O)n(-c2ccccc2)n1C`, the figures for the half-maximal inhibitory concentration (IC50) in series [3] and in series [1] were 11.2 µM and 5.98 µM, respectively. Moreover, the result in the series with HUVEC [4] was Active. In the series on HUVEC [5], the Activity result is given as “Non-Toxic”.

For the molecule `Cc1c(/N=C/c2cn(CC(=O)Nc3ccc(O)cc3)c3ccccc23)c(=O)n(-c2ccccc2)n1C`, the result in the series on HUVEC [2] was Active. For the same molecule, the IC50 with CCRF-CEM was over 50 µM; in the series with MCF7 it was over 50 µM; in the series on HeLa it was over 50 µM; in the series on BJ, 50 µM.

For `CCOC(=O)c1ccc(NC(=O)Cn2cc(/C=N/n3cnnc3)c3ccccc32)cc1`, the inhibition at 50 µM with HUVEC [2] was found to be 15%. Besides, the IC50 in the series with CCRF-CEM was over 50 µM; in the series on MCF7 it was over 50 µM; in the series with HeLa, over 50 µM; in the series with BJ it was 31.3 µM.

On to `O=C(c1ccc(Cl)cc1)n1cc(/C=N/n2cnnc2)c2ccccc21`, for which the IC50 came to 8.65 µM in series [3] and 8.11 µM in [1]. In addition, the outcome in the series on HUVEC [4] was Active. The Activity result with HUVEC [5] is reported as “Non-Toxic”.
